One experiment concerns MC1R. To be noted: no reference given; cited from earlier work.
Experiment [1] concerns the target MC1 receptor (B16/F10 melanoma cells) (Mus musculus, UniProt Q01727). Nature of the experiment: In vitro competitive receptor binding assay on B16/F10 melanoma cells. In a few lines: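 Competitive displacement on intact B16/F10 cells (0.5×10^5/well, n = 3; assay run in triplicate): 2 h at 25 °C with ~30,000 cpm 125I-(Tyr2)-NDP-MSH plus 10−12 to 10−5 M test peptide in MEM binding medium (25 mM HEPES pH 7.4, 0.2% BSA, 0.3 mM 1,10-phenanthroline). Cells rinsed twice in ice-cold 0.2% BSA/PBS, lysed in 1 N NaOH 5 min, gamma-counted; IC50 by curve fit.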

Bridge positions count the residues as written; N and C are the ends. Square brackets hold non-standard residues; d marks the D form. Peptide text beside a SMILES is read from it. * marks the point of attachment. NODAGA = O=C(O)CN1CCN(CC(=O)O)CCN(C(CCC(=O)*)C(=O)O)CC1; Nle = CCCC[C@H](N)C(=O)O

Usually IC50 stands for the point on the concentration scale where inhibition reaches its midpoint. Lower therefore signals higher potency.

MC1 receptor (B16/F10 melanoma cells), sequence (Q01727 whole entry): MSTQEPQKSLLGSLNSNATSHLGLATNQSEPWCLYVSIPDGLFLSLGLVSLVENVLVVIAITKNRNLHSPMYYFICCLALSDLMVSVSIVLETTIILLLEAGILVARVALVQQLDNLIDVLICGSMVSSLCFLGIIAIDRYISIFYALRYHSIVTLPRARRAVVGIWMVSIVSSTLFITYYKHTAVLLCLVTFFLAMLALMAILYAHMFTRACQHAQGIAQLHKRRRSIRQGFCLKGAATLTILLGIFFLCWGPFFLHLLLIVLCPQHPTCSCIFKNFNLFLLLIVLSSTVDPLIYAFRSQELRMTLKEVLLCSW

[Nle^4, D-Phe^7]-α-MSH [NDP-MSH]: the “MC1R binding affinity” value in the experiment with MC1R is given as “sub-nanomolar MC1R binding affinity”. In the case of `CCCC[C@H](NC(=O)CNC(=O)CNC(=O)CCC(C(=O)O)N1CCN(CC(=O)O)CCN(CC(=O)O)CC1)C(=O)N[C@H]1CC(=O)NCCCC[C@@H](C(N)=O)NC(=O)[C@H](Cc2c[nH]c3ccccc23)NC(=O)[C@H](CCCNC(=N)N)NC(=O)[C@@H](Cc2ccccc2)NC(=O)[C@H](Cc2c[nH]cn2)NC1=O` (stereo partly drawn) [NODAGA-GGNle-CycMSHhex, 1,4,7-triazacyclononane,1-gluteric acid-4,7-acetic acid-GlyGlyNle-c[Asp-His-DPhe-Arg-Trp-Lys]-CONH2] ({NODAGA}-GG[Nle]DH[dF]RWK-NH2; lactam 4-9), the IC50 in experiment [1] came to 870 ± 120 pM.

The values above are taken from paper PMC7704577 (Bioorganic & medicinal chemistry letters, 2020).
